Bioassay records deposited in PubChem by The Scripps Research Institute Molecular Screening Center.
UHRF1 binding: human UHRF1 methylated DNA binding inhibitors | UHRF1 binding to methylated oligo, TR-FRET | 370,000 tested, 0.75% active | Q96T88 | AID 687016 | inhibition, % at 4.4 µM; in the data active means inhibition above about 21%;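 further: UHRF1 SRA domain binding a hemimethylated CpG hairpin DNA probe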
MBD2 DNA inh: inhibitors of human MBD2 binding to methylated oligonucleotide | 370,000 tested, 0.31% active | TR-FRET | inhibition, % at 4.4 µM | AID 686964; in the data active means inhibition above about 13%
DDE Tn7 FP inh: DD(E)-Tn7 binding inhibition, primary FP screen | FP displacement of FITC-Tn7 peptide from fibrin DD(E); 0% = median of compound wells per plate | inhibition, % at 8.3 µM | 370,000 tested, 0.13% active | AID 720508;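 active means inhibition above the mean of compounds falling within the control limits plus 3 SD of them, cut at about 14% in these data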
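Assay system: Fibrin-DD(E) protein isolated from polymerized human fibrin clots; read-out basis: percent inhibition; medium: Tris/NaCl/CaCl2 buffer, pH 7.8; signal: FP measurement; incubation: 10 min plus 3 h, room temperature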
DDE Tn6 FP inh: DD(E)-Tn6 binding inhibition, primary FP screen. P02675. Fibrin DD(E) TRITC-Tn6 fluorescence polarization displacement. inhibition, % at 8.3 µM. 370,000 tested, 0.21% active. AID 720509;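 active means inhibition above a per-campaign cutoff: mean of compounds within control limits plus 3 SD, cut at about 15% in these data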
TDP2 absorb: TDP2 (human) inhibition, absorbance primary screen. 370,000 tested, 0.34% active. inhibition, % at 12.8 µM. O95551. AID 720702. recombinant TDP2, T5PNP hydrolysis, p-nitrophenol absorbance 415 nm;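 active means inhibition above the mean of all tested compounds plus 3 SD, set per campaign, cut at about 25% in these data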
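Material: recombinant human TDP2; quantity: TDP2 enzyme at 120 nM final; medium: Tris-HCl pH 7.5 with MgCl2; compound: single concentration, 12.8 µM nominal, with 1% DMSO; incubation: 2 h enzyme incubation at 37 °C; signal: epi absorbance; measure: percent inhibition; benchmarks: high control without enzyme, low control DMSO plus TDP2; repeats: singlicate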
LEDGF integ inh: blocks HIV-1 LEDGF/p75-dependent DNA integration; TR-FRET IN-LEDGF/p75 DNA integration, Eu/Cy5; inhibition, % at 3.7 µM; 370,000 tested, 0.64% active;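 active means inhibition above the screen-wide mean plus 3 SD, cut at about 13% in these data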;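 further: signal is the Cy5 over europium emission ratio at 671 and 618 nm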
TDP2 confirm: human TDP2 inhibition, confirmation | recombinant human TDP2, absorbance read-out | AID 743263 | 1,100 tested, 22% active | shares compounds with TDP2 absorb | inhibition, % at 12.8 µM; in the data active means inhibition above about 25%
Numbers stand for hits; – = inactive; · = no result shown. Compounds with a hit are over-represented: about 1.9% of the library has one in this group of screens.

SMILES	UHRF1 binding	MBD2 DNA inh	DDE Tn7 FP inh	DDE Tn6 FP inh	TDP2 absorb	LEDGF integ inh	TDP2 confirm
CCCS(=O)(=O)N1CCN(S(=O)(=O)c2ccccc2[N+](=O)[O-])CC1	–	–	–	–	–	–	·
O=C(Nc1c(-c2ccccc2)[nH][nH]c1=O)c1ccc(Br)cc1	–	–	–	–	33.3	–	–
O=C1C=C(Nc2ccccc2C(=O)O)c2ccccc2C1=O	–	–	–	–	46	–	50
Cc1ccc(Nc2nc(N)nc(CN3CCCCCC3)n2)c(C)c1	–	–	–	–	38.4	–	–
CC(=O)c1cc(OC(=O)N2CCOCC2)ccc1OC(=O)N1CCOCC1	–	–	–	–	74.5	–	–
C[C@@H](CO)N(CCc1cn(Cc2ccccc2)nn1)S(=O)(=O)c1ccccc1Br	–	–	–	–	–	–	·
c1ccc(-c2nc3ccccc3nc2-c2ccc(CN3CCC4(CC3)CNc3ccccc34)cc2)cc1	–	–	–	–	–	–	·
CCOC(=O)c1cnc(SC)nc1N1CCCC1	–	–	–	–	29	–	–
O=C(N/N=C/c1cc(Cl)ccc1O)c1cccnc1	–	–	–	–	60	–	–
COc1cc2c(c(OC)c1O)C(=O)CO2	–	–	–	–	24.8	–	–
COC(=O)C1=C(C(C)=O)C(c2ccc(C(=O)OC)cc2)n2nnnc2N1 (centres undefined)	–	–	–	–	34	–	–
COC(=O)[C@H](N[C@H](/C=C/c1ccccc1)[C@@H](O)Cc1ccccc1)c1ccccc1	–	–	–	–	–	–	·
COc1ccccc1-c1cccc2[nH]c3c(c12)CCN1C(=O)[C@H]2[C@H](C)ON(C)[C@H]2C[C@@H]31	–	–	–	–	–	–	·
CCCCNc1cccc2c1S(=O)(=O)N[C@@H](CC(C)C)CO2	–	–	–	–	–	–	·
O=C(NCc1ccccc1)[C@H]1CCCN1C(=O)[C@H]1CCCN1C(=O)c1cccs1	–	–	–	–	–	–	·
COc1cc(/C=C2\C(=O)N(CCC#N)N=C2C)ccc1OCC(=O)Nc1ccccc1	–	–	–	–	84	–	–
CCOC(=O)c1c(C)n(CCNC(C)=O)c2ccc(OC)cc12	–	–	–	–	–	–	·
O=C(NC(=S)Nc1ccccc1N1CCCC1)c1ccco1	–	–	–	–	38.1	–	29.4
COc1cccc(C2/C(=C(\O)c3ccc4c(c3)OCCO4)C(=O)C(=O)N2CC2CCCO2)c1 (centres undefined)	–	–	–	–	35	–	–
O=C(NC1CCCC1)[C@@H]1CCCN1C(=O)[C@@H](NC(=O)N1CCOCC1)c1ccccc1	–	–	–	–	–	–	·
CCCN(C(=O)CCc1cn(CCC)c2ccccc12)c1ccc(N(C)c2ccccn2)cc1	–	–	–	–	–	–	·
O=C1NC(=O)/C(=C/c2ccccc2OCc2ccccc2)S1	–	–	–	–	25.4	–	–
O=C1c2ccccc2NC(c2cc(Cl)cc(Cl)c2O)N1CCc1ccccn1 (centres undefined)	–	–	–	–	–	–	·
COc1cc(Cc2nccc3cc(OC)c(OC)cc23)c(S(=O)(=O)O)cc1OC	–	–	–	–	40.5	–	–
CC(=O)Nc1ccc(NC2=C(Cl)C(=O)c3ccccc3C2=O)cc1	–	–	–	–	–	–	·
O=C(O)CN1C(=O)/C(=C/c2ccc(SCc3ccccc3)o2)SC1=S	–	–	–	–	26.0	–	–
COc1ccc2nc(NC(=O)CN3C(=O)NC4(CCCC4)C3=O)sc2c1	–	–	–	–	63.2	–	–
Cn1c2ccccc2c(=O)c2c(=O)n(Cc3cccc4ccccc34)cnc21	–	–	–	–	–	–	·
Cc1c(NC(=O)C(C)OC(=O)c2ccc([N+](=O)[O-])s2)c(=O)n(-c2ccccc2)n1C (centres undefined)	–	–	–	–	43.7	–	31.8
